Laboratory results as given in ChEMBL document CHEMBL2010760, “New insights into the structure-cytotoxicity relationship of spirostan saponins and related glycosides” (Bioorg Med Chem, 2012).
Activity calls are given as the source filed them. The calls are words filed in the database; no cut-off is given here.

Key:
HL-60 [1] = assay: Cytotoxicity against human HL60 cells assessed as cell viability after 72 hrs by MTT assay; format: functional, cell-based; settings: HL-60, 72 h
Method in brief: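 HL-60 myeloid leukemia cells in RPMI 1640 with 10% heat-inactivated FBS, penicillin/streptomycin, 37 °C, 5% CO2. Exponentially growing cells (1 × 10⁴/well) exposed to 0.3–100 µM glycoside (100 mM DMSO stocks) for 72 h. MTT read at 570 nm. Survival taken as percent of control absorbance. IC50 from concentration–response curves fitted per experiment (DeLean equation). Triplicate determinations.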

HL-60 [2] = assay: Induction of apoptosis in human HL60 cells assessed as fragmented chromatin at 10 uM after 24 hrs by Hoechst 33258 staining method; format: functional, cell-based
Method in brief: (§1)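 Nuclear chromatin condensation and fragmentation in HL-60 cells scored by fluorescent microscopy after Hoechst 33258 staining. Treated cells compared with control cells.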

HL-60 [3] = assay: Induction of apoptosis in human HL60 cells assessed as caspase 3/7 activation measuring cleavage of tetrapeptide DEVD-pNA at 1 to 10 uM after 24 hrs; format: functional, cell-based
Method in brief: (§2)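 HL-60 cells treated with increasing glycoside concentrations and harvested at 24 h. Lysates assayed colorimetrically with DEVD-pNA (caspase-3/7), IETD-pNA (caspase-8) and LEHD-pNA (caspase-9). Activity expressed as fold increase over control, mean ± SE. Two independent experiments, each in duplicate.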

HL-60 [4] = assay: Growth inhibition in human HL60 cells at 10 uM after 24 hrs by phase contrast microscopy; format: functional, cell-based
Method in brief: (§3)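 HL-60 cells cultured in RPMI 1640/10% FBS at 37 °C, 5% CO2. Treated with 10 µM glycoside for 24 h. Representative fields examined by inverted phase contrast microscopy for morphology and growth.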

HL-60 [5] = assay: Induction of apoptosis in human HL60 cells assessed as condensed chromatin at 10 uM after 24 hrs by Hoechst 33258 staining method; format: functional, cell-based; method in brief: as §1
HL-60 [6] = assay: Induction of apoptosis in human HL60 cells assessed as increase in hypodiploid cells at sub-G1 fraction at 10 uM after 24 hrs by propidium iodide based flow cytometry relative to control; format: functional
Method in brief: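 HL-60 cells incubated with 10 µM glycoside for 24 h, labelled with propidium iodide and analysed by flow cytometry. Hypodiploid (sub-G1) fraction compared with control cells.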

HL-60 [7] = assay: Induction of apoptosis in human HL60 cells assessed as caspase 8 activation measuring cleavage of tetrapeptide IETD-pNA at 1 to 10 uM after 24 hrs; format: functional, cell-based; method in brief: as §2
HL-60 [8] = assay: Induction of apoptosis in human HL60 cells assessed as morphological changes at 10 uM after 24 hrs by phase contrast microscopy; format: functional, cell-based; method in brief: as §3
HL-60 [9] = assay: Induction of apoptosis in human HL60 cells assessed as caspase 9 activation measuring cleavage of tetrapeptide LEHD-pNA at 1 to 10 uM after 24 hrs; format: functional, cell-based; method in brief: as §2

SMILES	IC50 (HL-60 [1]) [µM]	other results
C[C@@H]1CC[C@@]2(OC1)O[C@H]1C[C@H]3[C@@H]4CC[C@H]5C[C@@H](O[C@@H]6O[C@H](CO)[C@@H](O)[C@H](O)[C@H]6O)CC[C@]5(C)[C@H]4CC(=O)[C@]3(C)[C@H]1[C@@H]2C	> 100	–
C[C@@H]1CC[C@@]2(OC1)O[C@H]1C[C@H]3[C@@H]4CC(=O)[C@@]5(O)C[C@@H](O[C@@H]6O[C@@H]7CO[C@@H](c8ccccc8)O[C@H]7[C@H](OC(=O)C(C)(C)C)[C@H]6O)CC[C@]5(C)[C@H]4CC[C@]3(C)[C@H]1[C@@H]2C	3.3	–
C[C@@H]1CC[C@@]2(OC1)O[C@H]1C[C@H]3[C@@H]4CC[C@H]5C[C@@H](O[C@@H]6O[C@H](CO)[C@@H](O)[C@H](O)[C@H]6O[C@@H]6O[C@@H](C)[C@H](O)[C@@H](O)[C@H]6O)CC[C@]5(C)[C@H]4CC(=O)[C@]3(C)[C@H]1[C@@H]2C	> 100	–
C[C@@H]1CC[C@@]2(OC1)O[C@H]1C[C@H]3[C@@H]4CC(=O)[C@@]5(O)C[C@@H](O[C@@H]6O[C@H](CO)[C@@H](O[C@@H]7O[C@@H](C)[C@H](O)[C@@H](O)[C@H]7O)[C@H](O)[C@H]6O[C@@H]6O[C@@H](C)[C@H](O)[C@@H](O)[C@H]6O)CC[C@]5(C)[C@H]4CC[C@]3(C)[C@H]1[C@@H]2C	> 100	–
C[C@@H]1CC[C@@]2(OC1)O[C@H]1C[C@H]3[C@@H]4CC[C@H]5C[C@@H](O[C@@H]6O[C@@H]7CO[C@@H](c8ccccc8)O[C@H]7[C@H](OC(=O)C(C)(C)C)[C@H]6O)CC[C@]5(C)[C@H]4CC(=O)[C@]3(C)[C@H]1[C@@H]2C	45	–
C[C@@H]1CC[C@@]2(OC1)O[C@H]1C[C@H]3[C@@H]4CC[C@H]5C[C@@H](O[C@@H]6O[C@H](COC(=O)C(C)(C)C)[C@@H](O)[C@H](OC(=O)C(C)(C)C)[C@H]6O)CC[C@]5(C)[C@H]4CC(=O)[C@]3(C)[C@H]1[C@@H]2C	12	–
C[C@@H]1CC[C@@]2(OC1)O[C@H]1C[C@H]3[C@@H]4CC(=O)[C@@]5(O)C[C@@H](O[C@@H]6O[C@H](CO)[C@@H](O)[C@H](O)[C@H]6O)CC[C@]5(C)[C@H]4CC[C@]3(C)[C@H]1[C@@H]2C	> 100	–
C[C@@H]1CC[C@@]2(OC1)O[C@H]1C[C@H]3[C@@H]4CC[C@H]5C[C@@H](O[C@@H]6O[C@H](CO[C@@H]7O[C@@H](C)[C@H](O)[C@@H](O)[C@H]7O)[C@@H](O[C@@H]7O[C@@H](C)[C@H](O)[C@@H](O)[C@H]7O)[C@H](O)[C@H]6O)CC[C@]5(C)[C@H]4CC(=O)[C@]3(C)[C@H]1[C@@H]2C	> 100	–
C[C@@H]1CC[C@@]2(OC1)O[C@H]1C[C@H]3[C@@H]4CC(=O)[C@@]5(O)C[C@@H](O[C@@H]6O[C@H](COC(=O)C(C)(C)C)[C@@H](O)[C@H](OC(=O)C(C)(C)C)[C@H]6O)CC[C@]5(C)[C@H]4CC[C@]3(C)[C@H]1[C@@H]2C	2.1	Activity (HL-60 [2]): Active; Activity (HL-60 [3]): Active; growth inhibition (GI) (HL-60 [4]): Active; Activity (HL-60 [5]): Active; fold change (FC) (HL-60 [6]): 7; Activity (HL-60 [7]): Active; Activity (HL-60 [8]): Active; Activity (HL-60 [9]): Active
C[C@@H]1CC[C@@]2(OC1)O[C@H]1C[C@H]3[C@@H]4CC[C@H]5C[C@@H](O[C@@H]6O[C@H](CO)[C@@H](O[C@@H]7O[C@@H](C)[C@H](O)[C@@H](O)[C@H]7O)[C@H](O)[C@H]6O[C@@H]6O[C@@H](C)[C@H](O)[C@@H](O)[C@H]6O)CC[C@]5(C)[C@H]4CC(=O)[C@]3(C)[C@H]1[C@@H]2C	4.3	–
C[C@@H]1CC[C@@]2(OC1)O[C@H]1C[C@H]3[C@@H]4CC=C5C[C@@H](O[C@@H]6O[C@H](CO)[C@@H](O[C@@H]7O[C@@H](C)[C@H](O)[C@@H](O)[C@H]7O)[C@H](O)[C@H]6O[C@@H]6O[C@@H](C)[C@H](O)[C@@H](O)[C@H]6O)CC[C@]5(C)[C@H]4CC[C@]3(C)[C@H]1[C@@H]2C [DIOSCIN]	3.8	–
C[C@@H]1CC[C@@]2(OC1)O[C@H]1C[C@H]3[C@@H]4CC(=O)[C@@]5(O)C[C@@H](O[C@@H]6O[C@H](CO[C@@H]7O[C@@H](C)[C@H](O)[C@@H](O)[C@H]7O)[C@@H](O[C@@H]7O[C@@H](C)[C@H](O)[C@@H](O)[C@H]7O)[C@H](O)[C@H]6O)CC[C@]5(C)[C@H]4CC[C@]3(C)[C@H]1[C@@H]2C	> 100	–
C[C@@H]1CC[C@@]2(OC1)O[C@H]1C[C@H]3[C@@H]4CC(=O)[C@@]5(O)C[C@@H](O[C@@H]6O[C@H](CO)[C@@H](O)[C@H](O)[C@H]6O[C@@H]6O[C@@H](C)[C@H](O)[C@@H](O)[C@H]6O)CC[C@]5(C)[C@H]4CC[C@]3(C)[C@H]1[C@@H]2C	86.7	–
